# Source: PMC6298601 (Biochemical pharmacology, 2018)
# Where “and” joins values, the source holds several entries; their conditions need not be identical. Equal values may be shown once. Entries after “also recorded” stand apart in the source; their conditions may differ. Read-outs that look alike come from different tables or passages of the source.
# Columns and labels:
# [1] = tested on: MAO activity in Neuroscreen-1 (NS-1) cells; assay: MAO activity in lysates of treated Neuroscreen-1; format: cell-based, rat; conditions: deprenyl 1.0 μM, 12 hours
# Procedure, shortened: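 NS-1 cells (rat PC12 subclone) in suspension culture were treated for 12 hours with test compound (100 µM), a selective MAO-B inhibitor reference (1.0 µM) or ethanol, alongside untreated controls. Lysates were prepared from the cells. MAO activity in the lysates was measured by fluorometric kynuramine deamination, with kynuramine at 80 µM for MAO-A and 50 µM for MAO-B.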
# [2] = cited from earlier work
# recombinant human MAO-B [3] = target: T1, recombinant human MAO-B (Homo sapiens, UniProt P27338); assay: biochemical; format: biochemical
# T1 sequence (P27338 1-520): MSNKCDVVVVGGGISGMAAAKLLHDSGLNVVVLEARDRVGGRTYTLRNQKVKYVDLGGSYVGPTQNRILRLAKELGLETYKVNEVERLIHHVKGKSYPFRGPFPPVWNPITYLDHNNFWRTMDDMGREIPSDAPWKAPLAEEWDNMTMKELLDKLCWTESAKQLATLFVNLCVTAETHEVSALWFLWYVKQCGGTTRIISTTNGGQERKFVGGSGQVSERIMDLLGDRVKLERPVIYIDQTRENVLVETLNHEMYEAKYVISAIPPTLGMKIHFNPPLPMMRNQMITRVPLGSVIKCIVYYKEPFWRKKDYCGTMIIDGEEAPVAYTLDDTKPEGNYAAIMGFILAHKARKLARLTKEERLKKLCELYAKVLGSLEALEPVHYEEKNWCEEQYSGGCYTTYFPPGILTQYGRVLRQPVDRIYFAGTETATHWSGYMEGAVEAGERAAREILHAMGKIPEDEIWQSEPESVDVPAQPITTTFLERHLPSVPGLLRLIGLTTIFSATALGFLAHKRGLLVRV
# recombinant human MAO-A = target: T2, recombinant human MAO-A (Homo sapiens, UniProt P21397); assay: Fluorometric kynuramine deamination assay, recombinant human MAO-A inhibition; format: biochemical
# T2 sequence (P21397 1-527): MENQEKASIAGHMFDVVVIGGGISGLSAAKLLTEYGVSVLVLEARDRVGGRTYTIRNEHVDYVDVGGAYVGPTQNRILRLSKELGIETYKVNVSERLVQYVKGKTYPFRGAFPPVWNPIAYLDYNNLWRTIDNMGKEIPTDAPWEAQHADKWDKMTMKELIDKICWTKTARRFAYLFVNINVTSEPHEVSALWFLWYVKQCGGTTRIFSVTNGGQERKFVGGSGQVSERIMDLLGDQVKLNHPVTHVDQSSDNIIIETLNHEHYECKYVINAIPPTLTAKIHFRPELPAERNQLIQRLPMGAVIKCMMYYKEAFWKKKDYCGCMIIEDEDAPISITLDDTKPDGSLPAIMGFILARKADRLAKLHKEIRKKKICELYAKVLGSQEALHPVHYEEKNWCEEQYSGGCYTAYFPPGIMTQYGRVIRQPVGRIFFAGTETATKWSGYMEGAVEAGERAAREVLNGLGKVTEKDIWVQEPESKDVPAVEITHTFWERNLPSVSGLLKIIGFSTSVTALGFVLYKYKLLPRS
# [4] = Solubility observation at the concentrations tested; conditions: at the concentrations tested in the MAO assays
# recombinant human MAO-B [5] = target: T1, recombinant human MAO-B; format: biochemical
# recombinant human MAO-B [6] = target: T1, recombinant human MAO-B; format: binding
# recombinant human MAO-B [7] = target: T1, recombinant human MAO-B; format: biochemical; remark: listed apart in the source
# [8] = read-out: MAO-B IC50 (μM) ± S.D., kynuramine 50 μM, test compounds 0.01 to 100 μM, mean ± S.D. of triplicate
compound,measurement,setting,value
R-(−)-deprenyl hydrochloride,inhibition of MAO activity in NS-1 cells,[1],> 90%
"CCCCC/C=C\C/C=C\C/C=C\C/C=C\CCCC(=O)NCC(=O)O [NA-glycine, N-arachidonyl-glycine]",critical micellar concentration (CMC),[2]; ref 48,> 100 µM
"CCCCC/C=C\C/C=C\C/C=C\C/C=C\CCCC(=O)OC(CO)CO [2-AG, 2-arachidonoylglycerol]",critical micellar concentration (CMC),[2]; ref 48,4.2 ± 0.5 µM
same,IC50,recombinant human MAO-B [3],50.5 ± 0.515 µM
same,IC50,recombinant human MAO-A,> 100 µM
same,solubility issues,[4],did not show any solubility issues
CCCCC/C=C\C/C=C\C/C=C\C/C=C\CCCC(=O)NCCO [Anandamide],IC50,recombinant human MAO-B [3],40 ± 4.6 µM
same,IC50,recombinant human MAO-A,> 100 µM
CCCCCCCC/C=C\CCCCCCCC(=O)NCCO [Oleylethanolamide],MAO-B IC50 (μM) ± S.D.,"recombinant human MAO-B [3]; kynuramine 50 μM, test compounds 0.01 to 100 μM, mean ± S.D. of triplicate",no activity
same,IC50,recombinant human MAO-B [3]; [8],> 100 µM
same,MAO-A IC50 (μM) ± S.D.,"recombinant human MAO-A; kynuramine 80 μM, test compounds 0.01 to 100 μM, mean ± S.D. of triplicate",no activity
CCCCC/C=C\C/C=C\C/C=C\C/C=C\CCCCOC(CO)CO [Noladin ether],IC50,recombinant human MAO-B [3]; [8],18.2 ± 1.45 µM
same,solubility issues,[4],did not show any solubility issues
CCCCC/C=C\C/C=C\C/C=C\C/C=C\CCCC(=O)N[C@H](C)CO [(R)-(+)-Methanandamide],IC50,recombinant human MAO-B [3]; [8],51.1 ± 1.3 µM
same,solubility issues,[4],did not show any solubility issues
CCCCC/C=C\C/C=C\C/C=C\C/C=C\CCCC(=O)OCCN [Virodhamine],MAO-B Type of Inhibition,recombinant human MAO-B [5]; Lineweaver-Burk analysis and dialysis,mixed mechanism/irreversible binding; also recorded: mixed enzyme inhibition mechanism
same,Ki,"recombinant human MAO-B [5]; read-out: MAO-B Ki (μM) ± S.D., kynuramine 1.90 to 500 μM, mean ± S.D. of triplicate",0.258 ± 0.037 µM
same,fold greater inhibition of MAO-B compared to MAO-A,recombinant human MAO-B [3]; ratio of IC50 MAO-A / MAO-B,~ 55 fold and > 54 fold
same,IC50,recombinant human MAO-B [3]; [8],0.71 ± 0.04 µM
same,nature of binding with MAO-B (reversibility),recombinant human MAO-B [6]; equilibrium dialysis overnight,irreversible
same,enzyme activity recovered after overnight dialysis,"recombinant human MAO-B [6]; virodhamine 10.0 μM, 20 min at 37 °C, dialysis 14-16 h at 4 °C",2.644 ± 0.450%
same,inhibition of catalytic activity before dialysis,"recombinant human MAO-B [6]; virodhamine 10.0 μM, 20 min incubation",almost complete inhibition
same,inhibition of MAO-B after pre-incubation,"recombinant human MAO-B [7]; 0.25 μM virodhamine, pre-incubation 0-15 min",55-70%
same,time dependence of MAO-B inhibition,"recombinant human MAO-B [7]; pre-incubation 0-15 min, virodhamine 2.5 μM, deprenyl 0.100 μM",time-dependent
same,inhibition of the enzyme activity at the concentration chosen,recombinant human MAO-B [7]; virodhamine 2.5 μM,> 60%
CCCCC/C=C\C/C=C\C/C=C\C/C=C\CCCCO [arachidonoyl alcohol],critical micellar concentration (CMC),[2]; ref 46,30 µM
CCCCC/C=C\C/C=C\C/C=C\C/C=C\CCCC(=O)O [arachidonic acid],critical micellar concentration (CMC),[2]; ref 46,73 µM
same,critical micellar concentration (CMC),[2]; ref 47,~ 30 μM
